Source: article PMC7304851 (Journal for Immunotherapy of Cancer, 2020)
Entries after “also recorded” stand apart in the source; their conditions may differ.

What was measured:
[1] = Clinical pharmacokinetics in plasma; type: in vivo, human
[2] = test system: immune-cell infiltration in tumor; assay: Paired tumor biopsies: immunohistochemistry and TLDA gene expression; type: in vivo, human
[3] = test system: Pan02 pancreatic syngeneic tumor model; assay: Preclinical FDG-PET, Pan02 model; type: in vivo, mouse; conditions: data not shown
[4] = test system: FDG-avid tumor lesions; assay: 18FDG-PET metabolic response; type: in vivo, human
[5] = test system: advanced tumors; assay: Tumor response by irRECIST, survival and treatment duration; type: in vivo, human
[6] = Phase 1 safety and tolerability; type: in vivo, human
[7] = test system: 4T1 breast syngeneic tumor model; assay: Preclinical FDG-PET, 4T1 model; type: in vivo, mouse; conditions: 4T1 breast model, data not shown
[8] = test system: EP4-regulated genes and immune-related circulating factors; assay: Blood gene expression, serum cytokines/chemokines, flow cytometry; type: in vivo, human
How it was run: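 Patients with advanced tumors took oral drug once daily (125–750 mg) in 21-day cycles. mRNA isolated from blood was profiled on a 92-gene TaqMan Low Density Array panel. Serum/plasma levels of 36 immune-related circulating factors were measured by proteomics, ELISA and Meso Scale Discovery multiplex. Blood immune subsets were assessed by eight-color flow cytometry. Cycle 1 day 15 was compared with baseline by paired t-test.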

[9] = test system: mouse syngeneic tumor models; conditions: dependent on myeloid cells and CD8+ T cells; cited from earlier work
[10] = test system: macrophage infiltration; conditions: preclinical models; cited from earlier work
[11] = test system: relapsed or refractory classical Hodgkin’s lymphoma; conditions: cited from earlier work
[12] = test system: primary human peripheral blood mononuclear cells (PBMCs); assay: EP4 agonist in PBMCs, TNF-α and CXCL10 by RT-PCR; type: cell-based; conditions: PBMCs from healthy donors incubated with EP4 agonist
[13] = all patients, combined incidence
[14] = blood, on treatment versus baseline
[15] = cycle 1 day 15 compared with baseline

C[C@H](NC(=O)c1c(C(F)F)nn(C)c1Oc1cccc(C(F)(F)F)c1)c1ccc(C(=O)O)cc1 [E7046]
exposure versus dose ([1]; 125 to 750 mg): dose proportional up to 500 mg, with no incremental increase at 750 mg | Free E7046 concentration versus Ki of EP4 inhibition ([1]; all four doses, cycle 1 day 8): reached or exceeded the preclinical Ki value | accumulation on multiple dosing ([1]; daily oral dosing): twofold to threefold | time to maximum drug concentration ([1]; postdose, across all doses): ~ 2 hours | tumor gene expression of TNF-α and CXCL10 ([2]; 10 paired biopsies, without reaching statistical significance): upregulation | increase in expression of CXCL10 in the tumor ([2]; individual patient case): ~ 20% | increase in percentage of CD8+ T cells in the tumor ([2]; individual patient case): 31% | CD3+ and CD8+ T cells in tumor tissues (immunohistochemistry) ([2]; paired biopsies of 11 patients, baseline to cycle 2 day 1): significant increase | FDG-PET signal compared with vehicle treatment [3]: decreased the FDG-PET signal | patients with partial metabolic response (18FDG-PET) ([4]; 15 evaluable patients (3/15), SUVmax reduction ≥25%): 20% | FDG-PET signal reduction (partial metabolic response) ([4]; individual patient case): 31% | duration of treatment of the three patients with partial metabolic responses ([4]; longest among all patients): 145 to 208 days | best response of stable disease, number of patients ([5]; 125 mg): 2 | patients with best response of durable stable disease for ≥18 weeks ([5]; 125 mg (n=2/8)): 25% | best response of stable disease, number of patients ([5]; 250 mg): 2 | patients with best response of durable stable disease for ≥18 weeks ([5]; 250 mg (n=2/8)): 25% | best response of stable disease, number of patients ([5]; 750 mg): 3 | patients with longer duration of treatment on E7046 compared with most recent prior anticancer therapy ([5]; 10 patients of 30): 33% | disease control rate ([5]; all patients (n=30)): 23% | objective responses by irRECIST ([5]; all patients (n=30)): no objective responses | patients with best response of stable disease (irRECIST) ([5]; all patients (n=30)): 23% | median duration of treatment ([5]; all patients, range: 1.1–30): 5.9 weeks | TEAE incidence diarrhea ([6]; 750 mg dose cohort): 42.9% | TEAE incidence fatigue ([6]; 750 mg dose cohort): 42.9% | TEAE incidence nausea ([6]; 750 mg dose cohort): 42.9% | Dose-limiting toxicities (DLTs) ([6]; 125, 250, 500 and 750 mg orally once daily, cycle 1): No dose-limiting toxicities were observed; also recorded: no DLTs observed; also recorded: No DLTs were reported | Maximum tolerated dose (MTD) ([6]; 125 to 750 mg orally once daily): not reached | fatal treatment-related TEAE ([6]; all patients): No patients experienced a fatal treatment-related TEAE | patients who discontinued treatment due to TEAEs ([6]; all patients): 17% | patients with grade ≥3 treatment-related TEAEs ([6]; all patients): 10% | patients with treatment-related SAEs ([6]; all patients (3/30)): 10% | patients with at least 1 TEAE ([6]; all patients (n=30)): 93% | TEAE (all grades) diarrhea [6, 13]: 33.3% | TEAE (all grades) fatigue [6, 13]: 36.7% | TEAE (all grades) nausea [6, 13]: 30% | FDG-PET signal compared with vehicle treatment [7]: decreased the FDG-PET signal | circulating gene expression of CD274 (PD-L1) and PDCD1LG2 (PD-L2) [8, 14]: increased expression | circulating gene expression of EOMES, PTGER4 and IDO1 [8, 14]: decreased expression | number of genes modulated in blood out of a 92-immune-gene panel [8, 15]: 16 | number of serum cytokines and chemokines modulated out of a panel of 36 [8, 15]: 14 | serum level of CXCL10 ([8]; cycle 1 day 15 compared with baseline, p=0.0015): significantly upregulated | serum level of CCL5 ([8]; cycle 1 day 15 compared with baseline, p=0.0292): significantly upregulated | major immune cell subsets in the blood (T cells, B cells, natural killer cells, MDSC) ([8]; eight-color flow cytometry, data not shown): no significant changes | growth of multiple mouse syngeneic tumor models [9]: inhibited the growth

CN(C)CC(=O)N1CCC(c2ccc(NC(=O)c3nc(C#N)c[nH]3)c(C3=CCCCC3)c2)CC1 [JNJ-28312141]
macrophage infiltration [10]: substantially decreased macrophage infiltration

CC1(C)CC=C(c2nc(C3CC(C)(C)OC(C)(C)C3)ccc2NC(=O)c2nc(C#N)c[nH]2)CC1 [JNJ-40346527]
objective response rate ([11]; 1/21 patients had complete response): 5% | patients who achieved stable disease ([11]; 11/21 patients): 55%

CCCCC[C@H](O)/C=C/[C@H]1[C@H](O)CC(=O)[C@@H]1CCCCCCCO [PGE1-OH]
expression of TNF-α and CXCL10 [12]: dose-dependent down-regulation; also recorded: dose-dependently suppressed
